The values below come from ChEMBL document CHEMBL3797186, “Single Residue Substitutions That Confer Voltage-Gated Sodium Ion Channel Subtype Selectivity in the NaV1.7 Inhibitory Peptide GpTx-1” (J Med Chem, 2016).

Positions of bridges follow the written chain, without caps; N, C: chain ends. Residues, ends and D or L forms follow the SMILES beside them. Bounds are passed on as bounds.

In test [1] the target is Sodium channel protein type 5 subunit alpha (Homo sapiens, UniProt Q14524). Nature of the test: Inhibition of human Nav1.5 expressed in HEK293 cells assessed as inward peak current by ion-works quattro patch clamp electrophysiology method. Format: cell-based. The method in brief: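 Stable HEK293 line expressing human NaV1.5, recorded by population patch clamp on the IonWorks Quattro.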
For orientation: The patch-clamp technique gives a direct electrical read-out from membranes.

In test [2] the target is Sodium channel protein type 9 subunit alpha (Homo sapiens, UniProt Q15858). Nature of the test: Inhibition of human Nav1.7 expressed in HEK293 cells assessed as inward peak current by ion-works quattro patch clamp electrophysiology method. Format: cell-based.
Chain of Sodium channel protein type 9 subunit alpha (Q15858 whole entry): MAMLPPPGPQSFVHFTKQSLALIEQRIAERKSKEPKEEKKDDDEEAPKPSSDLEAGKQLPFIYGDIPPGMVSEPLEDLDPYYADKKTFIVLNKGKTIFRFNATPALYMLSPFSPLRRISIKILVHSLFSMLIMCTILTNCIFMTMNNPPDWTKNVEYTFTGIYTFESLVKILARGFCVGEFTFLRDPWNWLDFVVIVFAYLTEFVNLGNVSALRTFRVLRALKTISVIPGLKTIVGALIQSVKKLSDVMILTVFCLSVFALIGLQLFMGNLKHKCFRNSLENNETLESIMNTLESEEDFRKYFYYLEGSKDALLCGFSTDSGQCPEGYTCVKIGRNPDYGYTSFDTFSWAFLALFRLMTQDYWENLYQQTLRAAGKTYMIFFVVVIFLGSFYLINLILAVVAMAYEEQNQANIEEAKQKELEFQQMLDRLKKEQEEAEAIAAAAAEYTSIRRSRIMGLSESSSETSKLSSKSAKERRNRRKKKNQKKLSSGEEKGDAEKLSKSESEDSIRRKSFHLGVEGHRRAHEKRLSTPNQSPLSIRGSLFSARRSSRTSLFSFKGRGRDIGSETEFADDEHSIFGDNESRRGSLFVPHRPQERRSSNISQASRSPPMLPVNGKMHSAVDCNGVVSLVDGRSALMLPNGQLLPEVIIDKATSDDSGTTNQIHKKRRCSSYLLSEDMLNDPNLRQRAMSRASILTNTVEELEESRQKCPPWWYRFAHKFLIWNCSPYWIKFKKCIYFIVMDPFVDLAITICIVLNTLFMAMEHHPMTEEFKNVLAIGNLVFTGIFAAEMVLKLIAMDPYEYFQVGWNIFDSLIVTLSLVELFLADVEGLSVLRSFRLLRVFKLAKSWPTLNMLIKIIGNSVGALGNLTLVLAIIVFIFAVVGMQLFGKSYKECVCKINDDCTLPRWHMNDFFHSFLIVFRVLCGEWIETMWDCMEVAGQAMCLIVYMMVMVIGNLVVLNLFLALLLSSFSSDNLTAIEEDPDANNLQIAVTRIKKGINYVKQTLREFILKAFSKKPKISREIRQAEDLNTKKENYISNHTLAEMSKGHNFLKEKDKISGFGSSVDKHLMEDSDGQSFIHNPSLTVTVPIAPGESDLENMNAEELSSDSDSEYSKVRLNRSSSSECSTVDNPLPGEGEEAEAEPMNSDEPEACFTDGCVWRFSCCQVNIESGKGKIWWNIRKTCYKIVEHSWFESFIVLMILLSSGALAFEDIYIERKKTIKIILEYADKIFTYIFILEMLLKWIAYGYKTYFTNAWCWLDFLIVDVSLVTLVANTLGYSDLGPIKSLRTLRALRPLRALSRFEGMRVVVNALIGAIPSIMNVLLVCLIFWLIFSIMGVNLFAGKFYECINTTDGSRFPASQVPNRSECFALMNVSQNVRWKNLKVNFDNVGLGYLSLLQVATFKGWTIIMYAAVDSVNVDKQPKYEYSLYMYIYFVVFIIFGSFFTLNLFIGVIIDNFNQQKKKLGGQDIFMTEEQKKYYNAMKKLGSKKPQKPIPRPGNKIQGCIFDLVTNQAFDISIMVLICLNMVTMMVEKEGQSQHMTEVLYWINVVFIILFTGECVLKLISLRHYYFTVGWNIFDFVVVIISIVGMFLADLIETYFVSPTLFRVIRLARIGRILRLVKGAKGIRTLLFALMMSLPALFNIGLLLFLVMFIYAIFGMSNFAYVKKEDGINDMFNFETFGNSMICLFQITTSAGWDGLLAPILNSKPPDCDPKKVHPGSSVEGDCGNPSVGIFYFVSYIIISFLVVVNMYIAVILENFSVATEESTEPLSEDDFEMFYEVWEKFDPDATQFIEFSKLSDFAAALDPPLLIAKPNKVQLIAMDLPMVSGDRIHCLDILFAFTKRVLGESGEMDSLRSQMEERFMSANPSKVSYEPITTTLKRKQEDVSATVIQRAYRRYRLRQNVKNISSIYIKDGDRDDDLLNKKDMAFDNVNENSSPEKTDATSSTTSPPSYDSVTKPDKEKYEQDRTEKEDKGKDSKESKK

Chain of Sodium channel protein type 5 subunit alpha (Q14524 whole entry): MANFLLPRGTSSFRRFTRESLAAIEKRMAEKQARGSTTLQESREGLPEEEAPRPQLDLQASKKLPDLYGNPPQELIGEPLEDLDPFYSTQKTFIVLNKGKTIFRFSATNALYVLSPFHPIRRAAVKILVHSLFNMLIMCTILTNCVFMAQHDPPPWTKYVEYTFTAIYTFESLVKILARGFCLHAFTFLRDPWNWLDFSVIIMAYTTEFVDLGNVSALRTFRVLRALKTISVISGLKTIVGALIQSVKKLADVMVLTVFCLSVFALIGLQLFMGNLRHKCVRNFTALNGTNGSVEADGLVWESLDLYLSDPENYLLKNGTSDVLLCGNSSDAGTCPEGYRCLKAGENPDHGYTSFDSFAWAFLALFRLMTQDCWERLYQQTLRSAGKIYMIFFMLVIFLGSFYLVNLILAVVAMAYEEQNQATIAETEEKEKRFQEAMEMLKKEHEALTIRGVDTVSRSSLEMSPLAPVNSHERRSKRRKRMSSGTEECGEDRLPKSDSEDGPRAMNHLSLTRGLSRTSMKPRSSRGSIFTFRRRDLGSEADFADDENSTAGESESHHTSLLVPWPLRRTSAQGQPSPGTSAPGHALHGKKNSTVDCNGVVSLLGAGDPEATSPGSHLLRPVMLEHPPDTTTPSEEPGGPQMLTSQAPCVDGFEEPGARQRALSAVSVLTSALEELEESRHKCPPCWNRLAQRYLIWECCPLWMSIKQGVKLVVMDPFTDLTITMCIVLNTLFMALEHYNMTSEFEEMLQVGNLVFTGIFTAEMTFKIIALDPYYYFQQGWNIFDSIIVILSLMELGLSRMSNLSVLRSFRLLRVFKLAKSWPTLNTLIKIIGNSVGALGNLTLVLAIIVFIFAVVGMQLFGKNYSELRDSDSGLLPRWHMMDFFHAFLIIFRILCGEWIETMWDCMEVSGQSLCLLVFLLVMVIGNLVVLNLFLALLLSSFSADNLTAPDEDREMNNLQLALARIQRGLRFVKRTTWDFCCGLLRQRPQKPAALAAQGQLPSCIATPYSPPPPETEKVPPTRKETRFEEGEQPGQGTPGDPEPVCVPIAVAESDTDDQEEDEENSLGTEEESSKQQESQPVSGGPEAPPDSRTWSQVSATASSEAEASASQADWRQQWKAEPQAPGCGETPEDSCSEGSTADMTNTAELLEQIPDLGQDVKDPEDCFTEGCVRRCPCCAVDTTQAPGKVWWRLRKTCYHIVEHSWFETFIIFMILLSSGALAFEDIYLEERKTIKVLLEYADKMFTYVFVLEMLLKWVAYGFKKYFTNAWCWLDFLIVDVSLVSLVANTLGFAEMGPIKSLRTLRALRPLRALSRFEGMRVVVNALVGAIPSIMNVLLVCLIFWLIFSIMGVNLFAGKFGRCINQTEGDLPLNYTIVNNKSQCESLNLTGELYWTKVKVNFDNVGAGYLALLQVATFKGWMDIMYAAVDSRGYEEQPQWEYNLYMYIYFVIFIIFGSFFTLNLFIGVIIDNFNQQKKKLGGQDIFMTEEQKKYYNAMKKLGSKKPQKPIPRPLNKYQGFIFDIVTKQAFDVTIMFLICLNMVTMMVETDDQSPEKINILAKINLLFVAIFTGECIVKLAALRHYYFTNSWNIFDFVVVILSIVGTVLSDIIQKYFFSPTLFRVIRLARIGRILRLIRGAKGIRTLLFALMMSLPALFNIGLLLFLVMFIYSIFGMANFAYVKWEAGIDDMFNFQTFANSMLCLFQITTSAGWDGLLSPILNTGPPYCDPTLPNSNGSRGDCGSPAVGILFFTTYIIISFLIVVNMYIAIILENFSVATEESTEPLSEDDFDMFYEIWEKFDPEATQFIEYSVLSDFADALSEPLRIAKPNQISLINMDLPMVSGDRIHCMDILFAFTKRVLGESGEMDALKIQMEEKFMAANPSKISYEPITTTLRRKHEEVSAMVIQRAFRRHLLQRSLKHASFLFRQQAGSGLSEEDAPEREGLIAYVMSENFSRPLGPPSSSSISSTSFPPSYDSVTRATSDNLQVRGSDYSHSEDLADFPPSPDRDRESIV

In general, IC50 refers to the midpoint of a concentration-inhibition curve. As for `CC[C@H](C)[C@@H]1NC(=O)[C@@H]2CSSC[C@@H]3NC(=O)[C@H](C(C)C)NC(=O)[C@H](CC(C)C)NC(=O)[C@H](CCCCN)NC(=O)[C@@H]4CCCN4C(=O)[C@H](CCCNC(=N)N)NC(=O)[C@H](CSSC[C@H](NC(=O)[C@@H](N)CC(=O)O)C(=O)N[C@@H](CC(C)C)C(=O)NCC(=O)N[C@@H](Cc4ccccc4)C(=O)N[C@@H](CCSC)C(=O)N[C@@H](CCCNC(=N)N)C(=O)N[C@@H](CCCCN)C(=O)N2)NC(=O)[C@H](CSSC[C@@H](C(=O)N[C@@H](CCCCN)C(=O)N[C@@H](Cc2ccc(O)cc2)C(=O)N[C@H](C(=O)N[C@@H](Cc2ccccc2)C(N)=O)C(C)C)NC(=O)[C@H](Cc2c[nH]c4ccccc24)NC(=O)[C@H](CCCCN)NC(=O)[C@H](Cc2cnc[nH]2)NC(=O)[C@H]([C@@H](C)O)NC(=O)[C@H](CCCNC(=N)N)NC(=O)[C@H](CO)NC3=O)NC(=O)[C@H](CCCCN)NC(=O)[C@H](CC(=O)O)NC(=O)[C@H](CC(N)=O)NC(=O)[C@H](CC(=O)O)NC(=O)[C@@H]2CCCN2C1=O` (H-DCLGFMRKCIPDNDKCCRPKLVCSRTHKWCKYVF-NH2; disulfide 2-17, 9-23, 16-30), the figures for the IC50 in test [1] and in test [2] were more than 5000 nM and 630 nM, respectively.
On to `CC[C@H](C)[C@@H]1NC(=O)[C@@H]2CSSC[C@@H]3NC(=O)[C@H](C(C)C)NC(=O)[C@H](CC(C)C)NC(=O)[C@H](CC(N)=O)NC(=O)[C@@H]4CCCN4C(=O)[C@H](CCCNC(=N)N)NC(=O)[C@H](CSSC[C@H](NC(=O)[C@@H](N)CC(=O)O)C(=O)N[C@@H](CC(C)C)C(=O)NCC(=O)N[C@@H](Cc4ccccc4)C(=O)N[C@@H](CCSC)C(=O)N[C@@H](CCCNC(=N)N)C(=O)N[C@@H](CCCCN)C(=O)N2)NC(=O)[C@H](CSSC[C@@H](C(=O)N[C@@H](CCCCN)C(=O)N[C@@H](Cc2ccc(O)cc2)C(=O)N[C@H](C(=O)N[C@@H](Cc2ccccc2)C(N)=O)C(C)C)NC(=O)[C@H](Cc2c[nH]c4ccccc24)NC(=O)[C@H](CCCCN)NC(=O)[C@H](Cc2cnc[nH]2)NC(=O)[C@H]([C@@H](C)O)NC(=O)[C@H](CCCNC(=N)N)NC(=O)[C@H](CO)NC3=O)NC(=O)[C@H](CCCCN)NC(=O)[C@H](CC(=O)O)NC(=O)[C@H](CC(N)=O)NC(=O)[C@H](CC(=O)O)NC(=O)[C@H](Cc2c[nH]c3ccccc23)NC1=O` (H-DCLGFMRKCIWDNDKCCRPNLVCSRTHKWCKYVF-NH2; disulfide 2-17, 9-23, 16-30), for which the 50% inhibitory concentration (IC50) in test [1] was more than 5000 nM; in test [2], 80 nM.
For `CC[C@H](C)[C@@H]1NC(=O)[C@@H]2CSSC[C@@H]3NC(=O)[C@H](C(C)C)NC(=O)[C@H](CC(C)C)NC(=O)[C@H](CC(N)=O)NC(=O)[C@@H]4CCCN4C(=O)[C@H](CCCNC(=N)N)NC(=O)[C@H](CSSC[C@H](NC(=O)[C@@H](N)CC(=O)O)C(=O)N[C@@H](CC(C)C)C(=O)NCC(=O)N[C@@H](Cc4c[nH]c5ccccc45)C(=O)N[C@@H](CCSC)C(=O)N[C@@H](CCCNC(=N)N)C(=O)N[C@@H](CCCCN)C(=O)N2)NC(=O)[C@H](CSSC[C@@H](C(=O)N[C@@H](CCCCN)C(=O)N[C@@H](Cc2ccc(O)cc2)C(=O)N[C@H](C(=O)N[C@@H](Cc2ccccc2)C(N)=O)C(C)C)NC(=O)[C@H](Cc2c[nH]c4ccccc24)NC(=O)[C@H](CCCCN)NC(=O)[C@H](Cc2cnc[nH]2)NC(=O)[C@H]([C@@H](C)O)NC(=O)[C@H](CCCNC(=N)N)NC(=O)[C@H](CO)NC3=O)NC(=O)[C@H](CCCCN)NC(=O)[C@H](CC(=O)O)NC(=O)[C@H](CC(N)=O)NC(=O)[C@H](CC(=O)O)NC(=O)[C@@H]2CCCN2C1=O` (H-DCLGWMRKCIPDNDKCCRPNLVCSRTHKWCKYVF-NH2; disulfide 2-17, 9-23, 16-30), the figures for the IC50 in test [1] and in test [2] were more than 5000 nM and 200 nM, respectively.
The corresponding values for `CC[C@H](C)[C@@H]1NC(=O)[C@@H]2CSSC[C@@H]3NC(=O)[C@H](C(C)C)NC(=O)[C@H](CC(C)C)NC(=O)[C@H](CC(N)=O)NC(=O)[C@@H]4CCCN4C(=O)[C@H](CCCNC(=N)N)NC(=O)[C@H](CSSC[C@H](NC(=O)[C@@H](N)CC(=O)O)C(=O)N[C@@H](CC(C)C)C(=O)NCC(=O)N[C@@H](Cc4ccccc4)C(=O)N[C@@H](CCSC)C(=O)N[C@@H](CCCNC(=N)N)C(=O)N[C@@H](CCCCN)C(=O)N2)NC(=O)[C@H](CSSC[C@@H](C(=O)N[C@@H](CCCCN)C(=O)N[C@@H](Cc2ccc(O)cc2)C(=O)N[C@H](C(=O)N[C@@H](Cc2ccccc2)C(N)=O)C(C)C)NC(=O)[C@H](CCCCN)NC(=O)[C@H](CCCCN)NC(=O)[C@H](Cc2cnc[nH]2)NC(=O)[C@H]([C@@H](C)O)NC(=O)[C@H](CCCNC(=N)N)NC(=O)[C@H](CO)NC3=O)NC(=O)[C@H](CCCCN)NC(=O)[C@H](CC(=O)O)NC(=O)[C@H](CC(N)=O)NC(=O)[C@H](CC(=O)O)NC(=O)[C@@H]2CCCN2C1=O` (H-DCLGFMRKCIPDNDKCCRPNLVCSRTHKKCKYVF-NH2; disulfide 2-17, 9-23, 16-30) are more than 5000 nM and more than 5000 nM.
As for `CSCC[C@@H]1NC(=O)[C@H](Cc2ccccc2)NC(=O)CNC(=O)[C@H](CC(C)C)NC(=O)[C@@H](NC(=O)[C@@H](N)CC(=O)O)CSSC[C@@H]2NC(=O)[C@@H]3CSSC[C@@H](C(=O)N[C@@H](CCCCN)C(=O)N[C@@H](Cc4ccc(O)cc4)C(=O)N[C@H](C(=O)N[C@@H](Cc4ccccc4)C(N)=O)C(C)C)NC(=O)[C@H](Cc4c[nH]c5ccccc45)NC(=O)[C@H](CCCCN)NC(=O)[C@H](Cc4cnc[nH]4)NC(=O)[C@H]([C@@H](C)O)NC(=O)[C@H](CCCNC(=N)N)NC(=O)[C@H](CO)NC(=O)[C@H](CSSC[C@H](NC(=O)[C@H](CCCCN)NC(=O)[C@H](CCCNC(=N)N)NC1=O)C(=O)N[C@@H](CC(C)C)C(=O)N1CCC[C@H]1C(=O)N[C@@H](CC(=O)O)C(=O)N[C@@H](CC(N)=O)C(=O)N[C@@H](CC(=O)O)C(=O)N[C@@H](CCCCN)C(=O)N3)NC(=O)[C@H](C(C)C)NC(=O)[C@H](CC(C)C)NC(=O)[C@H](CC(N)=O)NC(=O)[C@@H]1CCCN1C(=O)[C@H](CCCNC(=N)N)NC2=O` (H-DCLGFMRKCLPDNDKCCRPNLVCSRTHKWCKYVF-NH2; disulfide 2-17, 9-23, 16-30), the results for the IC50 in test [1] and in test [2] were more than 5000 nM and 140 nM, respectively.
Consider `CC[C@H](C)[C@@H]1NC(=O)[C@@H]2CSSC[C@@H]3NC(=O)[C@H](C(C)C)NC(=O)[C@H](CC(C)C)NC(=O)[C@H](CC(N)=O)NC(=O)[C@@H]4CCCN4C(=O)[C@H](CCCNC(=N)N)NC(=O)[C@H](CSSC[C@H](NC(=O)[C@@H](N)CC(=O)O)C(=O)N[C@@H](CC(C)C)C(=O)NCC(=O)N[C@@H](Cc4ccccc4)C(=O)N[C@@H](CCSC)C(=O)N[C@@H](CCCNC(=N)N)C(=O)N[C@@H](CCCCN)C(=O)N2)NC(=O)[C@H](CSSC[C@@H](C(=O)N[C@@H](CCCCN)C(=O)N[C@@H](Cc2ccc(O)cc2)C(=O)N[C@H](C(=O)N[C@@H](Cc2ccccc2)C(N)=O)C(C)C)NC(=O)[C@H](Cc2c[nH]c4ccccc24)NC(=O)[C@H](CCCCN)NC(=O)[C@H](Cc2cnc[nH]2)NC(=O)[C@H](CCCNC(=N)N)NC(=O)[C@H](CCCNC(=N)N)NC(=O)[C@H](CO)NC3=O)NC(=O)[C@H](CCCCN)NC(=O)[C@H](CC(=O)O)NC(=O)[C@H](CC(N)=O)NC(=O)[C@H](CC(=O)O)NC(=O)[C@@H]2CCCN2C1=O` (H-DCLGFMRKCIPDNDKCCRPNLVCSRRHKWCKYVF-NH2; disulfide 2-17, 9-23, 16-30), for which the IC50 in test [1] came out at 3500 nM; in test [2] it was 40 nM.
Take `CC[C@H](C)[C@@H]1NC(=O)[C@@H]2CSSC[C@@H]3NC(=O)[C@H](C(C)C)NC(=O)[C@H](CC(C)C)NC(=O)[C@H](CC(N)=O)NC(=O)[C@@H]4CCCN4C(=O)[C@H](CCCNC(=N)N)NC(=O)[C@H](CSSC[C@H](NC(=O)[C@@H](N)CC(=O)O)C(=O)N[C@@H](CC(C)C)C(=O)NCC(=O)N[C@@H](Cc4ccccc4)C(=O)N[C@@H](CCSC)C(=O)N[C@@H](CCCNC(=N)N)C(=O)N[C@@H](CCCCN)C(=O)N2)NC(=O)[C@H](CSSC[C@@H](C(=O)N[C@@H](CCCCN)C(=O)N[C@@H](Cc2ccc(O)cc2)C(=O)N[C@H](C(=O)N[C@@H](Cc2c[nH]c4ccccc24)C(N)=O)C(C)C)NC(=O)[C@H](Cc2c[nH]c4ccccc24)NC(=O)[C@H](CCCCN)NC(=O)[C@H](Cc2c[nH]cn2)NC(=O)[C@H]([C@@H](C)O)NC(=O)[C@H](CCCNC(=N)N)NC(=O)[C@H](CO)NC3=O)NC(=O)[C@H](CCCCN)NC(=O)[C@H](CC(=O)O)NC(=O)[C@H](CC(N)=O)NC(=O)[C@H](CC(=O)O)NC(=O)[C@@H]2CCCN2C1=O` (H-DCLGFMRKCIPDNDKCCRPNLVCSRTHKWCKYVW-NH2; disulfide 2-17, 9-23, 16-30): the IC50 in test [1] is more than 5000 nM; in test [2], 270 nM.
For `CC[C@H](C)[C@@H]1NC(=O)[C@@H]2CSSC[C@@H]3NC(=O)[C@H](C(C)C)NC(=O)[C@H](CC(C)C)NC(=O)[C@H](CC(N)=O)NC(=O)[C@@H]4CCCN4C(=O)[C@H](CCCNC(=N)N)NC(=O)[C@H](CSSC[C@H](NC(=O)[C@@H](N)CC(=O)O)C(=O)N[C@@H](CC(C)C)C(=O)NCC(=O)N[C@@H](Cc4ccccc4)C(=O)N[C@@H](CCSC)C(=O)N[C@@H](CCCNC(=N)N)C(=O)N[C@@H](CCCCN)C(=O)N2)NC(=O)[C@H](CSSC[C@@H](C(=O)N[C@@H](CCCCN)C(=O)N[C@@H](Cc2ccc(O)cc2)C(=O)N[C@H](C(=O)N[C@@H](Cc2ccccc2)C(N)=O)C(C)C)NC(=O)[C@H](Cc2c[nH]c4ccccc24)NC(=O)[C@H](CCCCN)NC(=O)[C@H](Cc2cnc[nH]2)NC(=O)[C@H]([C@@H](C)O)NC(=O)[C@H](CCCNC(=N)N)NC(=O)[C@H](CO)NC3=O)NC(=O)[C@H](CCCCN)NC(=O)[C@H](CC(=O)O)NC(=O)[C@H](CC(N)=O)NC(=O)[C@H](Cc2c[nH]c3ccccc23)NC(=O)[C@@H]2CCCN2C1=O` (H-DCLGFMRKCIPWNDKCCRPNLVCSRTHKWCKYVF-NH2; disulfide 2-17, 9-23, 16-30), the IC50 in test [1] was more than 5000 nM; in test [2], 60 nM.
